From ChEMBL document CHEMBL1136989, “Targeting human gastrointestinal stromal tumor cells with a quadruplex-binding small molecule” (J Med Chem, 2009)
pIC50: −log10 of the molar value. Active and inactive are the calls of the source. No cut-off for these calls is given here.

Columns and labels:
[1] = test system: HT-29; assay: Antiproliferative activity against human HT-29 cells after 96 hrs by SRB assay; type: functional, cell-based; conditions: HT-29, 96 h
Method in brief: (§1)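 Sulforhodamine B assay after 96 hr continuous drug exposure; IC50 in μM taken as the mean of triplicate experiments. GIST882 cells were kept in RPMI 1640 with 15% FBS. HT-29 and MCF-7 were kept in DMEM with 10% FBS, and HGC-27 in MEM with 10% FBS.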

[2] = target: Mast/stem cell growth factor receptor Kit (Homo sapiens) (UniProt P10721); assay: Reduction in KIT protein expression in human GIST882 cells after 24 hrs by Western blot; type: functional, cell-based
Mast/stem cell growth factor receptor Kit (Homo sapiens), sequence (P10721 whole entry): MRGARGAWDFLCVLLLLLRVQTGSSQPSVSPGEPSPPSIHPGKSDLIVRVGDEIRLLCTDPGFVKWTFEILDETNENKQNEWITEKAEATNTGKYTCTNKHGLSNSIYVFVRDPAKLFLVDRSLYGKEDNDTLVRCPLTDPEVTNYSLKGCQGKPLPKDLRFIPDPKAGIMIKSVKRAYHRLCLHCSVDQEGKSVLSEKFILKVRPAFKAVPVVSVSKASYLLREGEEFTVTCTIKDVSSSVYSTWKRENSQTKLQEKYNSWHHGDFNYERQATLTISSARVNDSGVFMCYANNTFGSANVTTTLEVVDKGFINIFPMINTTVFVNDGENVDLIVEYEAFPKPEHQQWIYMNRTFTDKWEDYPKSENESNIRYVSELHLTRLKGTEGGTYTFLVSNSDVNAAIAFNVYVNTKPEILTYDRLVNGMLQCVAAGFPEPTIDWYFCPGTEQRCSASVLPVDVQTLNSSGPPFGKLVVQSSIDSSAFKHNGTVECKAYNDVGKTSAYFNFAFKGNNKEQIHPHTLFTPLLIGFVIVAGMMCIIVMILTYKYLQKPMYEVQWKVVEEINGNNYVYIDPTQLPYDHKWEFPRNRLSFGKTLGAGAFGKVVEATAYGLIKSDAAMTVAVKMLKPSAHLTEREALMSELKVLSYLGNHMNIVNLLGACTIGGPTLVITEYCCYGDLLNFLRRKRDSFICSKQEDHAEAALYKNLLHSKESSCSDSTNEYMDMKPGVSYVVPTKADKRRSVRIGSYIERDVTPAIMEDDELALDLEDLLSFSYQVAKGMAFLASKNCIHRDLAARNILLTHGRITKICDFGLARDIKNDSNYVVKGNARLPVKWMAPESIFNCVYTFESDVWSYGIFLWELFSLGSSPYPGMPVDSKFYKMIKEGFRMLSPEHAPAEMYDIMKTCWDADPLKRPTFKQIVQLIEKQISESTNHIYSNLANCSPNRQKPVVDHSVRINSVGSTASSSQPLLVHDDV
Method in brief: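 GIST882 cells (RPMI 1640 + 15% FBS) exposed 24 hr to 0.5 or 1 µM test compound, or imatinib at 5 and 10 µM. Lysates protein-quantified by Bradford, then electrophoresed and immunoblotted for total KIT, with actin blot as loading control; vehicle-treated cells as reference.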

[3] = test system: Nucleic Acid; assay: Stabilization of human G4-telomeric quadruplex assessed as melting temperature by FRET assay; type: nucleic-acid assay
Method in brief: (§2)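 FRET melting of FAM/TAMRA dual-labelled oligonucleotides, annealed at 90°C in 60 mM K+ cacodylate buffer pH 7.4. Final conditions: 200 nM DNA and 500 nM ligand. Fluorescence read at 0.5°C steps from 30 to 100°C, ramping 1°C/min, with excitation 450–495 nm and emission 515–545 nm. Tm taken as the derivative maximum; ΔTm given relative to ligand-free control.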

[4] = test system: Nucleic Acid; assay: Stabilization of human G4-KIT2 DNA quadruplex assessed as melting temperature by FRET assay; type: nucleic-acid assay; method in brief: as §2
[5] = test system: HGC-27; assay: Antiproliferative activity against human HGC27 cells after 96 hrs by SRB assay; type: functional, cell-based; conditions: HGC-27, 96 h; method in brief: as §1
[6] = test system: Nucleic Acid; assay: Stabilization of synthetic duplex DNA assessed as melting temperature by FRET assay; type: nucleic-acid assay; method in brief: as §2
[7] = test system: MCF7; assay: Antiproliferative activity against human MCF7 cells after 96 hrs by SRB assay; type: functional, cell-based; conditions: MCF7, 96 h; method in brief: as §1
[8] = target: Mast/stem cell growth factor receptor Kit (Homo sapiens) (UniProt P10721); assay: Reduction in KIT mRNA expression in human GIST882 cells after 24 hrs; type: functional, cell-based
Method in brief: (§3)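 GIST882 cells (1×10^6) exposed to drug for 24 hr. Total RNA extracted, and 250 ng used for one-step RT-PCR of KIT, MYC, hTERT and N-RAS. Band levels normalized to GAPDH and to untreated control.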

[9] = test system: Nucleic Acid; assay: Stabilization of human G4-KIT1 DNA quadruplex assessed as melting temperature by FRET assay; type: nucleic-acid assay; method in brief: as §2
[10] = Antiproliferative activity against human GIST882 cells after 96 hrs by SRB assay; type: functional, cell-based; conditions: GIST882, 96 h; method in brief: as §1
[11] = Cytotoxicity against human GIST48 cells assessed as effect on cell viability after 3 to 6 days by luciferase based luminescence assay; type: functional
Method in brief: (§4)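 CellTiter-Glo luciferase/ATP luminescence viability read-out. Cells plated at 10,000–30,000 per well and grown overnight in serum-containing medium, then dosed for 3 to 6 days alongside a water-solvent control. Signal normalized to control; each point in triplicate. GIST882, GISTT1 and LMS04 were grown in RPMI 1640 with 15% FBS. GIST48 and GIST48B were grown in F10 with 15% FBS, mito+ serum extender and bovine pituitary extract.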

[12] = test system: GISTT1; assay: Cytotoxicity against human GISTT1 cells assessed as effect on cell viability after 3 to 6 days by luciferase based luminescence assay; type: functional; method in brief: as §4
[13] = target: Mast/stem cell growth factor receptor Kit (Homo sapiens) (UniProt P10721); assay: Reduction in KIT protein expression in human GIST882 cells at 1 uM after 24 hrs by Western blot; type: functional, cell-based
Method in brief: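 GIST882 cells treated for 24 hr, compound at 0.5 or 1 μM and imatinib at 5 or 10 μM. Lysate protein measured by Bradford, then electrophoresis and immunoblotting for total KIT with an actin loading control.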

[14] = test system: GIST882; assay: Antiproliferative activity against human GIST882 cells at 0.1 uM after 2 weeks; type: functional, cell-based
Method in brief: (§5)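 Long-term proliferation of GIST882 cells under continuous exposure for three weeks at 0.1, 0.25 or 0.5 μM. Growth followed as cumulative population doublings relative to an untreated control arm.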

[15] = test system: GIST882; assay: Antiproliferative activity against human GIST882 cells at 0.25 uM after 1 week; type: functional, cell-based; method in brief: as §5
[16] = test system: GIST882; assay: Cytotoxicity against human GIST882 cells assessed as growth inhibition at 0.5 uM after 1 week; type: functional, cell-based; method in brief: as §5
[17] = Reduction in telomerase mRNA expression in human GIST882 cells after 24 hrs; type: functional, cell-based; method in brief: as §3
[18] = test system: GIST882; assay: Cytotoxicity against human GIST882 cells assessed as effect on cell viability after 3 to 6 days by luciferase based luminescence assay; type: functional; method in brief: as §4
[19] = Reduction in MYC mRNA expression in human GIST882 cells after 24 hrs; type: functional, cell-based; design: scale not given: the % may be the effect or the level left; method in brief: as §3
[20] = Reduction in N-RAS mRNA expression in human GIST882 cells after 24 hrs; type: functional, cell-based; method in brief: as §3
[21] = test system: GIST882; assay: Antiproliferative activity against human GIST882 cells at 0.5 uM after 1 week; type: functional, cell-based; method in brief: as §5
[22] = target: Telomerase reverse transcriptase (Homo sapiens) (UniProt O14746); assay: Inhibition of telomerase in human GIST882 cells at 0.5 uM by TRAP-LIG assay; type: cell-based
Telomerase reverse transcriptase (Homo sapiens), sequence (O14746 whole entry): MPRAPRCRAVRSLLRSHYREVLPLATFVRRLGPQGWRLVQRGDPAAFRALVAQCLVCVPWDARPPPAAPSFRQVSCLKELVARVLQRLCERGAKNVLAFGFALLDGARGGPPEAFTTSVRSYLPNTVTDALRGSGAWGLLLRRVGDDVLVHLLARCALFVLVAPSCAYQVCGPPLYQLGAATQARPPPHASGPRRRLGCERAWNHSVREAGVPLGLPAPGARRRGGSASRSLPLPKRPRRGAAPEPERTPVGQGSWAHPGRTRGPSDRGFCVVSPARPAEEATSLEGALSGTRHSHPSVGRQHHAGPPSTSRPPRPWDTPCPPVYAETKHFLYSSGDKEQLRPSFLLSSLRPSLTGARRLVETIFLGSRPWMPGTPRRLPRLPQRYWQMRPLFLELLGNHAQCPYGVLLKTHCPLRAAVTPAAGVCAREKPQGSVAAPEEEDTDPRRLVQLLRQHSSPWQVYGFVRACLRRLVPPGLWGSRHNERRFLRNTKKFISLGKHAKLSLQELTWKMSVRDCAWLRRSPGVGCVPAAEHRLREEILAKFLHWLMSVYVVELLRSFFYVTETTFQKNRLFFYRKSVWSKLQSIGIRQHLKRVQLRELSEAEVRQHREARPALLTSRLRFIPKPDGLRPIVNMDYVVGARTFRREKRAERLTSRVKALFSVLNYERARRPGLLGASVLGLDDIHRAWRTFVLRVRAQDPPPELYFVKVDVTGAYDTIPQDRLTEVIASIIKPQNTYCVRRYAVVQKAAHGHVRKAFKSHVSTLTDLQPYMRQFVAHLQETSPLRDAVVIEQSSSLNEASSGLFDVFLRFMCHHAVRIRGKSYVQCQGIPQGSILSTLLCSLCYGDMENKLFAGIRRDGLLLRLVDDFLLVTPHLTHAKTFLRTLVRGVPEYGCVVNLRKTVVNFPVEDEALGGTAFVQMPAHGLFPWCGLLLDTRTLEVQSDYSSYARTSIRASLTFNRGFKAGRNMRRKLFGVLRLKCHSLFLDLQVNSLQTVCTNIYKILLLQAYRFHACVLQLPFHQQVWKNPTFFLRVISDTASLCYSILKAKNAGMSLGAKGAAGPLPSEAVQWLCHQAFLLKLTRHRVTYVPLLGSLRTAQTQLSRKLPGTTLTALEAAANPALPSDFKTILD
Method in brief: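 TRAP-LIG assay on GIST882 cells treated for one week. Cell protein extract in CHAPS lysis buffer was elongated with TS primer in TRAP buffer at 30°C for 10 min, then purified. A second PCR with ACX/TS primers ran 35 cycles. Products were run on 12% PAGE and stained with SYBR green. Ladder intensity was normalized to an untreated-protein positive control after negative-control background subtraction.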

[23] = species: Homo sapiens; assay: Cytotoxicity against human LMSO4 cells assessed as effect on cell viability after 3 to 6 days by luciferase based luminescence assay; type: functional; method in brief: as §4
[24] = test system: GIST882; assay: Cytotoxicity against human GIST882 cells assessed as growth inhibition at 0.25 uM after 1 week; type: functional, cell-based; method in brief: as §5
[25] = target: Mast/stem cell growth factor receptor Kit (Homo sapiens) (UniProt P10721); assay: Reduction in KIT mRNA expression in human GIST882 cells at 1 uM after 24 hrs relative to GAPDH level; type: functional, cell-based; design: scale not given: the % may be the effect or the level left; method in brief: as §3
[26] = test system: GIST48B; assay: Cytotoxicity against human GIST48B cells assessed as effect on cell viability after 3 to 6 days by luciferase based luminescence assay; type: functional; method in brief: as §4

SMILES | pIC50 [1] | Activity [2] | ΔTm [3] [°C] | ΔTm [4] [°C] | pIC50 [5] | ΔTm [6] [°C] | pIC50 [7] | Activity [8] | ΔTm [9] [°C] | pIC50 [10] | pIC50 [11] | also measured
C[n+]1ccc(-c2c3nc(c(-c4cc[n+](C)cc4)c4ccc([nH]4)c(-c4cc[n+](C)cc4)c4ccc([nH]4)c(-c4cc[n+](C)cc4)c4nc2C=C4)C=C3)cc1 [TMPYP4] | 5.35 | inactive | 27.8 | 21.6 | 5.57 | 8.7 | 5.21 | inactive | 11.1 | 4.88 |  | 
Cc1ccc(NC(=O)c2ccc(CN3CCN(C)CC3)cc2)cc1Nc1nccc(-c2cccnc2)n1 [IMATINIB] | 7.22 |  | 0.2 | 0.2 | 5.62 | 0.1 | 4.94 | inactive | 0.2 | 5.77 | 4.73 | 
O=C1c2cc(NCCN3CCCC3)c3c4c(cc(NCCN5CCCC5)c(c24)C(=O)N1CCN1CCCC1)C(=O)N(CCN1CCCC1)C3=O | 7.52 |  | 28.7 | 29 | 7.40 | 5.7 | 7.70 | Dose-dependent effect | 11.2 | 5.80 | 6.30 | Activity [12]: Active; Activity [13]: Active; Activity [14]: Active; Activity [15]: Active; Activity [16]: Active; Activity [17]: Active; Activity [18]: Active; Activity [19]: 25%; Activity [20]: inactive; Activity [21]: Active; Activity [22]: Active; Activity [23]: inactive; Activity [24]: Active; Activity [25]: 90%; Activity [26]: inactive
CN(C)c1ccc(Nc2c3ccc(NC(=O)CCN4CCCC4)cc3nc3cc(NC(=O)CCN4CCCC4)ccc23)cc1 | 5.57 | inactive | 21.6 | 18.5 | 5.59 | 7.2 | 5.66 | inactive | 6.5 | < 4.60 |  | 
